Source: ChEMBL document CHEMBL1250478 (J Med Chem, 2010)
Activity calls are given as the source filed them. No cut-off for these calls is given here.

Assays:
[1] = test system: Plasmodium berghei; experiment: Antiplasmodial activity against Plasmodium berghei infected in NMRI mice (Mus musculus) assessed as parasitaemia level at 30 mg/kg, perorally administered as single dose measured after 3 days relative to control; type: functional; conditions: route oral
Procedure, shortened: (§1)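 P. berghei blood diluted in saline to 10^8 parasitized erythrocytes/mL; 0.2 mL given i.v. to groups of 3 female NMRI mice (controls 5). Compounds dosed at 10 ml/kg either once on day 1 (oral gavage or subcutaneous) or orally at 4, 24, 48, 72 h post-infection. Parasitemia read by FACS on 100,000 RBCs from tail blood on day 3 (single dose) or day 4 (quadruple dose). Activity = % reduction versus control mean. Survival monitored to 30 days.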

[2] = test system: Plasmodium berghei; experiment: Antiplasmodial activity against Plasmodium berghei infected in NMRI mice (Mus musculus) assessed as survival rate at 30 mg/kg, perorally administered as 4 consecutive doses measured post last dose; type: functional; conditions: route oral; procedure, shortened: as §1
[3] = test system: Plasmodium falciparum; experiment: Inhibition of hemozoin formation in early trophozoites of chloroquine-sensitive Plasmodium falciparum D6 infected in RBC assessed as enlarged digestive vacuole at 100 nM after 24 hrs by microscopic analysis; type: functional, organism-based
Procedure, shortened: (§2)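 Ring-stage D6 parasites synchronized with 5% sorbitol, suspended at 1% hematocrit and drug added from 1 mM stock. Incubated 24 h at 37 °C under 5% O2/5% CO2/90% N2 alongside a no-drug control. Giemsa-stained smears were used for parasitemia and for microscopic examination of hemozoin and parasite morphology.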

[4] = test system: Plasmodium falciparum; experiment: Antiplasmodial activity against chloroquine-resistant Plasmodium falciparum Dd2 early trophozoites infected in NMRI mice (Mus musculus) RBC assessed as inhibition of hemozoin formation at 10 nM after 24 hrs by microscopic analysis; type: functional, organism-based
Procedure, shortened: (§3)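 D6 and Dd2 cultures synchronized to ring stage with 5% sorbitol, suspended at 1% hematocrit and exposed to drug (from 1 mM stock) for 24 h at 37 °C under 5% O2/5% CO2/90% N2. Giemsa-stained smears examined by microscopy for hemozoin, parasitemia and parasite morphology.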

[5] = test system: Plasmodium berghei; experiment: Antiplasmodial activity against Plasmodium berghei infected in NMRI mice (Mus musculus) assessed as parasitaemia level at 46 mg/kg, perorally administered as 4 consecutive doses measured after 4 days post last dose relative to control; type: functional; conditions: route oral
[6] = test system: Plasmodium falciparum; experiment: Antiplasmodial activity against chloroquine-sensitive Plasmodium falciparum D6 early trophozoites infected in NMRI mice (Mus musculus) RBC assessed as inhibition of hemozoin formation at 50 nM after 24 hrs by microscopic analysis; type: functional, organism-based; procedure, shortened: as §2
[7] = test system: Plasmodium berghei; experiment: Antiplasmodial activity against Plasmodium berghei infected in NMRI mice (Mus musculus) assessed as parasitaemia level at 30 mg/kg, subcutaneously after 3 days relative to control; type: functional; conditions: route subcutaneous; procedure, shortened: as §1
[8] = test system: Plasmodium berghei; experiment: Antiplasmodial activity against Plasmodium berghei infected in NMRI mice (Mus musculus) assessed as survival rate at 30 mg/kg, perorally administered as single dose; type: functional; conditions: route oral; procedure, shortened: as §1
[9] = test system: Plasmodium falciparum; experiment: Antiplasmodial activity against synchronized chloroquine-sensitive Plasmodium falciparum D6 infected in NMRI mice (Mus musculus) RBC assessed as inhibition of hemozoin formation at 10 nM after 24 hrs by colorimetric analysis; type: functional, organism-based
Procedure, shortened: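 D6 cultures synchronized with sorbitol, held at 1% hematocrit, drug-treated 24 h at 37 °C. Parasites freeze-thawed, then lysed 30 min at 37 °C in saponin/Triton X-100 buffer. Hemozoin pelleted at 215,000 g, washed with acetone and PBS, dissolved 2 h in 0.2 N NaOH. Heme read at A400 (ε 91,000 cm-1M-1) and expressed per parasitized erythrocyte. A 0 h culture gave the baseline.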

[10] = test system: Plasmodium falciparum; experiment: Antiplasmodial activity against chloroquine-resistant Plasmodium falciparum Dd2 early trophozoites infected in NMRI mice (Mus musculus) RBC assessed as inhibition of hemozoin formation at 50 nM after 24 hrs by microscopic analysis; type: functional, organism-based; procedure, shortened: as §3
[11] = test system: Plasmodium berghei; experiment: Antiplasmodial activity against Plasmodium berghei infected in NMRI mice (Mus musculus) assessed as survival rate at 30 mg/kg, subcutaneously administered as single dose; type: functional; conditions: route subcutaneous; procedure, shortened: as §1
[12] = test system: Plasmodium berghei; experiment: Antiplasmodial activity against Plasmodium berghei infected in NMRI mice (Mus musculus) assessed as survival rate at 46 mg/kg, perorally administered as 4 consecutive doses measured post last dose; type: functional; conditions: route oral; procedure, shortened: as §1
[13] = test system: Plasmodium falciparum; experiment: Antiplasmodial activity against synchronized chloroquine-resistant Plasmodium falciparum Dd2 infected in NMRI mice (Mus musculus) RBC assessed as inhibition of hemozoin formation at 100 nM after 24 hrs by colorimetric analysis; type: functional, organism-based
Procedure, shortened: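 Sorbitol-synchronized D6 and Dd2 cultures at 1% hematocrit were drug-treated for 24 h at 37 °C. Parasites were freed by freeze-thaw and saponin/Triton lysis buffer (37 °C, 30 min). Hemozoin was pelleted at 215,000 g, washed with acetone and PBS, then dissolved in 0.2 N NaOH. Heme was quantified by A400 (ε 91,000 cm-1M-1) per parasitized erythrocyte. Baseline was taken from 0 h culture.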

[14] = test system: Plasmodium falciparum; experiment: Antiplasmodial activity against chloroquine-sensitive Plasmodium falciparum D6 early trophozoites infected in NMRI mice (Mus musculus) RBC assessed as inhibition of hemozoin formation at 10 nM after 24 hrs by microscopic analysis; type: functional, organism-based; procedure, shortened: as §2
[15] = test system: Plasmodium berghei; experiment: Antiplasmodial activity against Plasmodium berghei infected in NMRI mice (Mus musculus) assessed as parasitaemia level at 30 mg/kg, perorally administered as 4 consecutive doses measured after 3 days post last dose relative to control; type: functional; conditions: route oral; procedure, shortened: as §1
[16] = test system: Mus musculus; experiment: Toxicity in NMRI mouse at 30 mg/kg, po administered as single dose; type: organism-based; parameters: dose 30 mg/kg, route oral; conditions: in vivo

Clc1ccc2c(NCCCN3CCC(NC(c4ccccn4)c4ccccn4)CC3)ccnc2c1 [DM-1157]
Activity [1]: 94% | Survival [2]: 27 days | inhibition [3]: Active | inhibition [4]: Active | Activity [5]: >99.9% | inhibition [6]: Active | Activity [7]: 99.3% | Survival [8]: 7 days | inhibition [9]: Active | inhibition [10]: Active | Survival [11]: 9 days | Survival [12]: 30 days | inhibition [13]: Active | inhibition [14]: Active | Activity [15]: >99.9% | Activity [16]: Non-toxic
